SMILES strings stand for the structures. Calls of active or inactive are those of the source.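 Rule for the calls, unless noted: active = Her2 level under about 52% in both replicate screens, with viability over 70% of control (limit read from the data); inconclusive = Her2 under the limit in one screen only, or viability under 70%; inactive = Her2 level above the set limit.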

A short description of test [1]: Her2 expression decrease, cell viability multiplex – SKBR3 breast tumor cells, AlphaScreen, ATP viability, primary screen (AID 461).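 For Her2 level: lower value means less Her2 protein in the cells.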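 For viability: percent of carrier control wells set as 100% viability.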 The conditions noted are these: SKBR3 Her2 protein level, 18-24 h, measured here: SKBR3 viability, ATP luminescence, at 10 µM. For orientation: Bead proximity is the source of the signal in Alpha formats.
For test [2], the target named is Receptor tyrosine-protein kinase erbB-2 (Homo sapiens) (UniProt P04626). Described as above. The conditions noted are these: 18-24 h, at 10 µM, stronger effect = lower value.
Receptor tyrosine-protein kinase erbB-2 (Homo sapiens), sequence (P04626 whole entry, looked up): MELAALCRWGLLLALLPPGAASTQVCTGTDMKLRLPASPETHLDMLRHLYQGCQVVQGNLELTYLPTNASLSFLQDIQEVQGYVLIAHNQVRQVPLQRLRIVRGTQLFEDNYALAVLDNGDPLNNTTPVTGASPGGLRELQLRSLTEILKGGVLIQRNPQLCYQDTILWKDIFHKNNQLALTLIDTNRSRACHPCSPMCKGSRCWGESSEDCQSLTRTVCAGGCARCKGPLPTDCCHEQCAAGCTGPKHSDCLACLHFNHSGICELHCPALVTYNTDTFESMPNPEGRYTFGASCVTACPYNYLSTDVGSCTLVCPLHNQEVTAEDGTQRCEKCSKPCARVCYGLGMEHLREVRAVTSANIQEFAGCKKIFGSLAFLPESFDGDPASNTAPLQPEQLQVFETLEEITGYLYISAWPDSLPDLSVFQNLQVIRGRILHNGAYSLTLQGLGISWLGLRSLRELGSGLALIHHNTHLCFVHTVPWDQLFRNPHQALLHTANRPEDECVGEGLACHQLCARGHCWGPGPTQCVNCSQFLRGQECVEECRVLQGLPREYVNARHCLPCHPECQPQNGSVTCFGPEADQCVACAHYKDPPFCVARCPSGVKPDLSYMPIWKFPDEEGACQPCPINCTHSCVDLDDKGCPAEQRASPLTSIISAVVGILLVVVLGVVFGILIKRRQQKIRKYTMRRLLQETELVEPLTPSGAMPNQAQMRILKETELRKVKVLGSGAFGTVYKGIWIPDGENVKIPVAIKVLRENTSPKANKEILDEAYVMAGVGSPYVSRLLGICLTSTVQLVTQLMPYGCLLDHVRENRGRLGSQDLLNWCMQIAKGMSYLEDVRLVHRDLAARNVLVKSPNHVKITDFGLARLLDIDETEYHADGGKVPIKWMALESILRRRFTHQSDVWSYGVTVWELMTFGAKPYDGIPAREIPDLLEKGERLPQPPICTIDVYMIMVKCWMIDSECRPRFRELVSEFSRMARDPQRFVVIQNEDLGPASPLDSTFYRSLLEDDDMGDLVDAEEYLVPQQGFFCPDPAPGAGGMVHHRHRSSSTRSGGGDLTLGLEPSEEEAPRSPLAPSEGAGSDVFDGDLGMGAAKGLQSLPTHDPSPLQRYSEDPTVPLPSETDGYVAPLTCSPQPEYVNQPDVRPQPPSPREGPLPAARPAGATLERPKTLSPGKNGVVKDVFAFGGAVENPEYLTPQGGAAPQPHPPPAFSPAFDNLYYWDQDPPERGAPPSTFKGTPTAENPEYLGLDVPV
Test [3] in a line: reduced viability of SK-BR-3 breast cancer cells – cell-based, 24 h, human, pilot screen (AID 572;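 active = viability at or below 10% of carrier control in both of two separate runs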;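 note: compound exposure lasted between 18 and 24 h rather than exactly 24 h; 100% = carrier-treated control wells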). As to conditions: SK-BR-3 viability, CellTiter-Glo luminescence, at 10 µM, stronger effect = lower value. A general note: ATP-based viability assays read luminescence as a measure of living cells.
A short description of test [4]: HUVEC growth inhibition – cell-based, human, primary screen (AID 575;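 active = viability at or below 30% in both replicate assays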;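 note: 100% = median of untreated cell wells with 0.1% DMSO on each plate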). The conditions noted are these: HUVEC proliferation, CellTiter-Glo luminescence, 72 h; at 10 µM; stronger effect = lower value. The method in brief: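 System: primary human umbilical vein endothelial cells; Quantity: 1250 endothelial cells in each well; Buffer or medium: supplemented EBM, 2% fetal bovine serum; Doses: one dose, 10 µM final, 0.1% DMSO; Incubation: 72 h compound incubation; Technique: ATP-based CellTiter-Glo luminescent read; Evaluation: percent of median DMSO-control luminescence; Controls: vehicle and MePR control wells.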

Test [5] can be described thus: H69AR cell proliferation blockers – human, duplicate replicates, primary screen (AID 580;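 active = viability at or under a set limit in both replicates, limit being median viability minus 3 SD, cut at about 48% in these data, passing the limit was not always enough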;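 note: 100% = mean luminescence of untreated wells and 0% = no signal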). The conditions noted are these: H69AR lung tumor cells viability, ATP luminescence, 72 h; at 10 µM; stronger effect = lower value.
A short description of test [6]: MRP1 drug-resistance reversers in H69AR cells – cell-based, doxorubicin co-treatment, pilot screen (AID 601;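 active = viability loss from added drug above about 55%, and viability with drug at most 40%, in both replicates, limit read from the data, passing the limit was not always enough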). The conditions noted are these: CellTiter-Glo, 72 h, at 10 µM; for differential viability (reversal): stronger effect = higher value.
A short description of test [7]: yeast transport mutant growth inhibition pilot in 384-well plates, post-Golgi transport modulator project (AID 636; in the data active = inhibition above about 31%). As to conditions: absorbance 615 nm, about 18 h, stronger effect = higher value.
The nature of test [8]: growth suppression of yeast trafficking mutant, preliminary HTS, modulators of trafficking downstream of Golgi apparatus project, 1536-format plate, OD 615 nm (AID 637; in the data active = inhibition above about 30%). As to conditions: yeast transport mutant growth, absorbance 615 nm, 18 h; stronger effect = higher value.
The mark [9] stands for this setting: H69AR cells + 2 uM doxorubicin, measured here: viability with 2 uM doxorubicin, stronger effect = lower value.
[10] abbreviates: H69AR cells, compound alone cytotoxicity.

One may read the viability as a read-out of living cells in per cent, often relative to untreated cells. Broadly, the inhibition is the drop in the measured response relative to a control, in per cent. As to `O=C(OCC#CCSc1nnc(-c2ccncc2)o1)c1cccs1`, the viability in test [1] was 118%; in test [3], 118% (inactive); in test [4], 88.2% (inactive); in test [5] it was 82% (inactive); in test [6] (setting [9]) it was 83.3%; in test [6] (setting [10]), 82%. For the same compound, the Her2 level in test [2] was 102% (inactive). Moreover, in test [6] (H69AR cells + 2 uM doxorubicin), the differential viability (reversal) is -1.25% (inactive). The inhibition in test [7] was -4.67% (inactive); in test [8] it was 1.43% (inactive).
Turning to `COC(=O)C1=C(N)Oc2cc(C)[nH]c(=O)c2C1c1ccncc1` (stereo not given), the viability was 132% in test [1]; 132% (inactive) in test [3]; 94.4% (inactive) in test [4]; 94.7% (inactive) in test [5]; 87.3% in test [6] (setting [9]); 94.7% in test [6] (setting [10]). In test [2], the Her2 level is 106% (inactive). Further, in test [6] (H69AR cells + 2 uM doxorubicin), the differential viability (reversal) was 7.35% (inactive). Moreover, the inhibition in test [7] was -0.79% (inactive); in test [8], 5% (inactive).
On to `COc1ccc(C(=O)NCCSc2ccccn2)cc1`, for which the viability in test [1] was 97%; in test [3] it was 97% (inactive); in test [4], 102% (inactive); in test [5], 96% (inactive); in test [6] (setting [9]), 78.6%; in test [6] (setting [10]), 96%. In test [2], the Her2 level is 108% (inactive). Also, the differential viability (reversal) in test [6] (H69AR cells + 2 uM doxorubicin) is 17.4% (inactive). For the same compound, the inhibition is -7.07% (inactive) in test [7] and 0.32% (inactive) in test [8].
Consider `Cc1ccc(NC(=O)CS(=O)CC(=O)NCC2CCCO2)cc1` (stereo not given), for which the viability in test [1] is 96.5%; in test [3], 96.5% (inactive); in test [4], 103% (inactive); in test [5], 96.8% (inactive); in test [6] (setting [9]), 89%; in test [6] (setting [10]), 96.8%. Besides, the Her2 level in test [2] was 120% (inactive). Moreover, the differential viability (reversal) in test [6] (H69AR cells + 2 uM doxorubicin) is 7.8% (inactive). In addition, the inhibition is -1.62% (inactive) in test [7] and 25% (inactive) in test [8].
Take `CC1=C(C)C(=O)NC(Nc2nc(C)c3cc(C)cc(C)c3n2)N1` (stereo not given): the viability in test [1] is 120%; in test [3] it was 120% (inactive); in test [4], 10.6% (active); in test [5] it was 17.2% (active); in test [6] (setting [9]), 10.9%; in test [6] (setting [10]), 17.2%. Moreover, the Her2 level in test [2] is 79.5% (inactive). Moreover, the differential viability (reversal) in test [6] (H69AR cells + 2 uM doxorubicin) was 6.29% (inactive). Also, the inhibition in test [7] was -3.59% (inactive); in test [8], -3% (inactive).
As for `CN(C)c1ccc(/C=C/c2ccncc2)cc1`, the viability in test [1] is 96%; in test [3] it was 96% (inactive); in test [4] it was 89.9% (inactive); in test [5] it was 90.5% (inactive); in test [6] (setting [9]), 90.1%; in test [6] (setting [10]) it was 90.5%. In addition, the Her2 level in test [2] is 152% (inactive). Moreover, in test [6] (H69AR cells + 2 uM doxorubicin), the differential viability (reversal) is 0.41% (inactive). For the same compound, the inhibition in test [7] was 3.03% (inactive); in test [8], 4% (inactive).
In the case of `CN(Cc1ccco1)C(=O)Cn1c(=O)oc2cc(S(=O)(=O)NCc3ccccc3)ccc21`, the viability in test [1] is 92%; in test [3], 92% (inactive); in test [4] it was 96.4% (inactive); in test [5] it was 89.8% (inactive); in test [6] (setting [9]) it was 93.4%; in test [6] (setting [10]), 89.8%. The Her2 level in test [2] was 85.5% (inactive). Besides, the differential viability (reversal) in test [6] (H69AR cells + 2 uM doxorubicin) was -3.67% (inactive). For the same compound, the inhibition in test [7] was -2.67% (inactive); in test [8], 1.8% (inactive).
As to `CCOc1ccc(-n2cc(C(=O)N3CCN(C)CC3)c3cc(OC)c(OC)cc3c2=O)cc1`, the viability in test [1] is 87%; in test [3], 87% (inactive); in test [4], 103% (inactive); in test [5] it was 97.1% (inactive); in test [6] (setting [9]), 110%; in test [6] (setting [10]), 97.1%. Besides, in test [2], the Her2 level is 104% (inactive). Also, the differential viability (reversal) in test [6] (H69AR cells + 2 uM doxorubicin) is -12.4% (inactive). The inhibition in test [7] was 1.62% (inactive); in test [8] it was -0.16% (inactive).
Consider `Cc1cc(C(=O)CSCc2nnc3n(CCC(C)C)c(=O)c4ccccc4n23)c(C)n1C`, for which the viability in test [1] is 99.5%; in test [3], 99.5% (inactive); in test [4], 84.2% (inactive); in test [5], 67.3% (inactive); in test [6] (setting [9]) it was 66.8%; in test [6] (setting [10]), 67.3%. Moreover, the Her2 level in test [2] is 84% (inactive). Moreover, the differential viability (reversal) in test [6] (H69AR cells + 2 uM doxorubicin) is 0.59% (inactive). Besides, the results for the inhibition in test [7] and in test [8] were -1.84% (inactive) and -0.73% (inactive), respectively.
With `Nc1nonc1-c1noc(CCCCCN2C(=O)c3ccccc3C2=O)n1`, the viability was 102% in test [1]; 102% (inactive) in test [3]; 108% (inactive) in test [4]; 105% (inactive) in test [5]; 97.6% in test [6] (setting [9]); 105% in test [6] (setting [10]). Besides, in test [2], the Her2 level was 102% (inactive). In addition, the differential viability (reversal) in test [6] (H69AR cells + 2 uM doxorubicin) was 7.63% (inactive). Further, the inhibition is -4.4% (inactive) in test [7] and -6.61% (inactive) in test [8].
With `O=C(c1cc2ccccc2oc1=O)N1CCSC1c1ccco1` (stereo not given), the viability in test [1] is 100%; in test [3], 100% (inactive); in test [4] it was 97.5% (inactive); in test [5], 91.5% (inactive); in test [6] (setting [9]) it was 85.3%; in test [6] (setting [10]), 91.5%. Moreover, in test [2], the Her2 level is 93.5% (inactive). Moreover, the differential viability (reversal) in test [6] (H69AR cells + 2 uM doxorubicin) is 6.19% (inactive). Further, the inhibition was -8.4% (inactive) in test [7] and 5.74% (inactive) in test [8].
As to `CCc1ccc(C2CC(c3ccccc3)n3ncnc3N2)cc1` (stereo not given), the viability in test [1] was 80%; in test [3], 80% (inactive); in test [4], 83.1% (inactive); in test [5], 88.1% (inactive); in test [6] (setting [9]), 84.3%; in test [6] (setting [10]), 88.1%. Further, the Her2 level in test [2] was 86% (inactive). Also, in test [6] (H69AR cells + 2 uM doxorubicin), the differential viability (reversal) was 3.85% (inactive). Further, the results for the inhibition in test [7] and in test [8] were 3.59% (inactive) and 0.67% (inactive), respectively.
In the case of `CCC1C(=O)n2nc(-c3ccccc3)cc2N=C1C` (stereo not given), the viability in test [1] is 106%; in test [3], 106% (inactive); in test [4], 86.9% (inactive); in test [5], 99% (inactive); in test [6] (setting [9]), 90.2%; in test [6] (setting [10]), 99%. Further, in test [2], the Her2 level was 66.5% (inactive). Besides, in test [6] (H69AR cells + 2 uM doxorubicin), the differential viability (reversal) is 8.73% (inactive). Moreover, the values for the inhibition in test [7] and in test [8] were -0.39% (inactive) and -3.17% (inactive), respectively.
Consider `COCCn1c(SCC(=O)c2ccccc2)nc2c(c1=O)SC(C)C2` (stereo not given), for which the viability in test [1] was 108%; in test [3], 108% (inactive); in test [4], 98.9% (inactive); in test [5], 79.7% (inactive); in test [6] (setting [9]) it was 52.1%; in test [6] (setting [10]), 79.7%. Besides, the Her2 level in test [2] was 106% (inactive). Further, the differential viability (reversal) in test [6] (H69AR cells + 2 uM doxorubicin) was 27.6% (inactive). Also, the inhibition is -5.2% (inactive) in test [7] and 3.44% (inactive) in test [8].
In the case of `COc1ccccc1CNC(=O)CCNC(=O)Cn1ccc2ccccc2c1=O`, the viability is 93% in test [1]; 93% (inactive) in test [3]; 98.3% (inactive) in test [4]; 100% (inactive) in test [5]; 87.4% in test [6] (setting [9]); 100% in test [6] (setting [10]). Besides, the Her2 level in test [2] is 92% (inactive). For the same compound, the differential viability (reversal) in test [6] (H69AR cells + 2 uM doxorubicin) is 12.8% (inactive). Further, the inhibition in test [7] is -0.13% (inactive); in test [8], 4.59% (inactive).
For `COCCNC(=O)c1ccc2c(c1)nc(C)n2-c1cccc(F)c1`, the viability in test [1] is 129%; in test [3], 129% (inactive); in test [4], 92.7% (inactive); in test [5], 90.5% (inactive); in test [6] (setting [9]), 90.6%; in test [6] (setting [10]) it was 90.5%. In addition, the Her2 level in test [2] was 79.5% (inactive). In test [6] (H69AR cells + 2 uM doxorubicin), the differential viability (reversal) was -0.17% (inactive). Also, the inhibition is -0.92% (inactive) in test [7] and 4.35% (inactive) in test [8].

Source of the values: PubChem BioAssay.
